Reference: ChEMBL document CHEMBL1148894, “Triterpene saponins from the roots of Clematis chinensis” (J Nat Prod, 2004)
Calls of active or inactive are those of the source. The rule behind the calls is not given here.

Tests used:
[1] = system: HL-60; test: Cytotoxicity against human HL60 cells after 72 hrs by MTT assay; format: functional, cell-based; settings: HL-60, 72 h
Summary of the method: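 HL-60 cells (JCRB 0085) grown in RPMI 1640 with heat-inactivated 10% FBS, L-glutamine, penicillin and streptomycin. Seeded at 4 × 10^4 cells/mL, preincubated 24 h at 37 °C in 5% CO2. Samples added in EtOH-H2O (1:1) to final 0.1-50 µg/mL, with vehicle controls, then incubated 72 h. MTT added for 4 h, formazan dissolved in DMSO, A550 read. Done in triplicate; IC50 is the 50% drop in viable cells.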

[2] = Cytotoxicity against human BSY1 cells; format: functional; settings: BSY-1, read-out: LC50 (the source's name)
[3] = system: U-251; test: Cytotoxicity against human U251 cells; format: functional; settings: read-out: LC50 (the source's name)
[4] = system: SF-295; test: Cytotoxicity against human SF295 cells; format: functional; settings: read-out: LC50 (the source's name)
[5] = system: PC-3; test: Cytotoxicity against human PC3 cells; format: functional; settings: read-out: LC50 (the source's name)
[6] = system: NCI-H460; test: Cytotoxicity against human NCI-H460 cells; format: functional; settings: read-out: LC50 (the source's name)
[7] = system: OVCAR-3; test: Cytotoxicity against human OVCAR-3 cells; format: functional; settings: read-out: LC50 (the source's name)
[8] = system: OVCAR-8; test: Cytotoxicity against human OVCAR8 cells; format: functional; settings: read-out: LC50 (the source's name)
[9] = system: MKN-28; test: Cytotoxicity against human MKN28 cells; format: functional; settings: read-out: LC50 (the source's name)
[10] = system: HL-60; test: Cytotoxicity against human HL60 cells at 20 uM after 72 hrs by MTT assay; format: functional, cell-based

## C[C@@H]1O[C@@H](OC[C@H]2O[C@@H](O[C@H]3[C@H](O)[C@@H](O)[C@H](O[C@@H]4CO[C@@H](O[C@@H]5[C@@H](O)[C@H](C)O[C@@H](O[C@H]6[C@H](O[C@H]7CC[C@]8(C)[C@H]9CC=C%10[C@@H]%11CC(C)(C)CC[C@]%11(C(=O)O)CC[C@@]%10(C)[C@]9(C)CC[C@H]8C7(C)C)OC[C@H](O)[C@@H]6O)[C@@H]5O)[C@H](O)[C@@H]4O)O[C@@H]3CO)[C@H](O)[C@@H](O)[C@@H]2O)[C@H](O)[C@H](O)[C@H]1O
[1]
  IC50: 2.8 µM
[2]
  CC50: 5.9 µM
[3]
  CC50: 6.3 µM
[4]
  CC50: 6 µM
[5]
  CC50: 6 µM
[6]
  CC50: 40 µM
[7]
  CC50: 47 µM
[8]
  CC50: 71 µM
[9]
  CC50: 30 µM

## C[C@@H]1O[C@@H](OC[C@H]2O[C@@H](O[C@H]3[C@H](O)[C@@H](O)[C@H](O[C@@H]4CO[C@@H](O[C@@H]5[C@@H](O)[C@H](C)O[C@@H](O[C@H]6[C@H](O[C@H]7CC[C@]8(C)[C@H]9CC=C%10[C@@H]%11CC(C)(C)CC[C@]%11(C(=O)O[C@@H]%11O[C@H](CO[C@@H]%12O[C@H](CO)[C@@H](O[C@@H]%13O[C@@H](C)[C@H](O)[C@@H](O)[C@H]%13O)[C@H](O)[C@H]%12O)[C@@H](O)[C@H](O)[C@H]%11O)CC[C@@]%10(C)[C@]9(C)CC[C@H]8C7(C)C)OC[C@H](O)[C@@H]6O)[C@@H]5O)[C@H](O)[C@@H]4O)O[C@@H]3CO)[C@H](O)[C@@H](O)[C@@H]2O)[C@H](O)[C@H](O)[C@H]1O
[10]
  Activity: inactive

## C[C@@H]1O[C@@H](O[C@H]2[C@H](O[C@H]3CC[C@]4(C)[C@H]5CC=C6[C@@H]7CC(C)(C)CC[C@]7(C(=O)O)CC[C@@]6(C)[C@]5(C)CC[C@H]4C3(C)C)OC[C@H](O)[C@@H]2O)[C@H](O)[C@H](O[C@@H]2OC[C@@H](O)[C@@H](O)[C@H]2O)[C@H]1O
[1]
  IC50: 2.3 µM
